Bioassay records as filed in PubChem BioAssay.
An excerpt weighted towards active compounds, which were near 0.79% of everything screened.
mIAP inh – inhibitors of mouse IAP, primary screen, biochemical, luminescence, uHTS; purified mouse IAP, CDP-Star luminescence, 30 min; inhibition, % at 10 µM; 0.2% of 330,000 active;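 active = inhibition of at least 40% at 10 µM in the primary screen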
hIAP activ – human IAP activators, primary screen, biochemical, luminescence, uHTS | activation factor at 10 µM | Intestinal-type alkaline phosphatase (Homo sapiens), P09923 | purified human IAP, CDP-Star luminescence, 30 min; stronger effect = higher value; 1 = vehicle-only enzyme, 0 = enzyme-free background | 0.16% of 330,000 active;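 active = activation factor of the enzyme at least 2-fold when tested at 20 µM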
Target sequence (P09923 whole entry, looked up): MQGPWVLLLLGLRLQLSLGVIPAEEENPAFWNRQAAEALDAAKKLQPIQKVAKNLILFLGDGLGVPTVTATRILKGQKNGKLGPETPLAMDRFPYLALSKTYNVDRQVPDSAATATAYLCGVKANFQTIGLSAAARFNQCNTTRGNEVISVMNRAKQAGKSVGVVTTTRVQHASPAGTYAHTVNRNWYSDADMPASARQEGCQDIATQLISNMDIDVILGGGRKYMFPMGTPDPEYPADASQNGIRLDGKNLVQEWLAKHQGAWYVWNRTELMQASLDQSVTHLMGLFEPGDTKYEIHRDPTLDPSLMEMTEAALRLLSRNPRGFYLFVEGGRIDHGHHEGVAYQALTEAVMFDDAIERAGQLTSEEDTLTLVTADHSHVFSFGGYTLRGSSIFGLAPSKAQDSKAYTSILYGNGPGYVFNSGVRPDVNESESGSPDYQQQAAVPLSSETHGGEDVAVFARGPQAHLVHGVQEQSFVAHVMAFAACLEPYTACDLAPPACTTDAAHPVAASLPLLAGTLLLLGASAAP
mIAP activ – activators of mouse IAP, primary screen, biochemical, luminescence, uHTS; activation factor at 10 µM; muIAP, CDP-Star luminescence, 30 min; stronger effect = higher value; 1 = vehicle-only enzyme signal, 0 = enzyme-free wells; 0.24% of 330,000 active; intestinal alkaline phosphatase [Mus musculus];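 active = activation factor of at least 2 at 20 µM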
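Assay system: mouse IAP enzyme / Compound: DMSO-dissolved test compounds / Timing: 30 min, room temperature / Measured by: luminescence from enzymatic CDP-Star hydrolysis / Control set: DMSO-only wells, enzyme-free buffer wells as negative control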
bIAP inhibitor – bovine intestinal alkaline phosphatase inhibitors, primary screen, selectivity assay for TNAP inhibitor project, biochemical, bovine IAP, CDP-star luminescence; inhibition, % at 20 µM; AID 1019, 2008; 190,000 tested, under 10 active; alkaline phosphatase, intestinal [Bos taurus]; purified bovine IAP, 30 min;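 active = over 50% inhibition of intestinal alkaline phosphatase at 20 µM in the single-dose screen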
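System: purified bovine intestinal alkaline phosphatase (IAP) enzyme; Input: IAP diluted 1/65,000,000 in the well; Measured by: CDP-star luminescence signal; Compound dosing: 20 µM single dose; Incubation: 30 min reaction at room temperature.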
bIAP act – bovine intestinal alkaline phosphatase activators, primary screen, biochemical, bovine IAP, CDP-star luminescence | 0.17% of 200,000 active | AID 1016, 2008 | alkaline phosphatase, intestinal [Bos taurus] | purified bovine IAP, 30 min; stronger effect = higher value; fold of DMSO-control signal, blank-subtracted | activation factor at 20 µM;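 active = activation factor of 2 or more at 20 µM, a signal rise over negative controls twice the positive control's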
hIAP inh – human IAP inhibitors, primary screen, biochemical, luminescence, uHTS. Intestinal-type alkaline phosphatase (Homo sapiens), P09923. purified IAP, CDP-Star luminescence, 30 min. 0.12% of 330,000 active. inhibition, % at 10 µM;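 active = inhibition reaching a set limit with compound at 10 µM in the primary screen, cut at about 35% in these data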
hIAP act conf – human IAP activators, confirmation, biochemical, luminescence, single concentration, uHTS hits; shares compounds with hIAP activ; purified IAP, CDP-Star luminescence, 30 min; stronger effect = lower value; activation (%Activity, negative = activation), % at 8.3 µM; 10% of 880 active; AID 434926, 2010;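 active = at least twofold enzyme activation in any of six single-dose repeats, which the averaged readout prints as negative percent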
Large screens that a line does not name were inactive (follow-up assays come after a bar, where shown); ! = not confirmed by another sample.

O=C1C=C(c2cccc(CO)c2)C[C@@H](c2ccc(Cl)cc2)C1	none (no result: bIAP inhibitor, bIAP act)
CCOC(=O)c1ccc(NC(=O)c2nc[nH]c2C(=O)NCCCCCNC(=O)OC(C)(C)C)cc1	hIAP activ 2.3 (no result: bIAP inhibitor, bIAP act) | hIAP act conf inactive
CCCOC(=O)c1ccc(Oc2c(-c3ccc(OC)cc3O)n[nH]c2C)cc1	none
C[C@H](CO)N1C[C@H](C)[C@@H](CN(C)S(=O)(=O)c2cn(C)cn2)Oc2ccc(NC(=O)Cn3cnnn3)cc2C1=O	none (no result: bIAP inhibitor, bIAP act)
COc1ccc2cc(C(=O)NCc3ccccc3CN3CCCC3)ccc2c1	none (no result: bIAP inhibitor, bIAP act)
COc1ccc(NC(=O)NC2(C)CCS(=O)(=O)C2)cc1 (configuration not stated)	none (no result: bIAP inhibitor, bIAP act)
c1ccc(CN(CC2=NCCN2)c2ccccc2)cc1	bIAP act 337! | hIAP act conf inactive
O=C(NC(=S)NNC(=O)c1ccccc1O)c1ccccc1	hIAP activ 2.1 (no result: bIAP inhibitor, bIAP act) | hIAP act conf inactive
COC(=O)/C(C#N)=C/c1c(Oc2cc(C)cc(C)c2)nc2ccccn2c1=O	hIAP activ 2 (no result: bIAP inhibitor, bIAP act) | hIAP act conf inactive
Cc1ccc2oc(C(=O)N3CCCCCC3)c(C)c2c1	hIAP inh 46 (no result: bIAP inhibitor, bIAP act) | hIAP act conf inactive
O=C(CCN1C(=O)/C(=C/c2ccccc2Cl)SC1=S)NNC(=O)c1ccccc1O	hIAP activ 2.08 (no result: bIAP inhibitor, bIAP act) | hIAP act conf inactive
O=C(CSc1nnc(COc2ccccc2Cl)o1)Nc1ccccc1	none (no result: bIAP inhibitor, bIAP act)
COC(=O)c1ccccc1-c1c2ccc(=N)cc-2oc2cc(N)ccc12	hIAP inh 38 (no result: bIAP inhibitor, bIAP act) | hIAP act conf inactive
CC1Cn2c(nnc2C23CC4CC(CC(C4)C2)C3)S1 (configuration not stated)	hIAP activ 2.04 | hIAP act conf inactive
Cc1cc2ccccn2c1C(=O)Nc1cccc(Cl)c1	none
COc1c(-c2ccc(O)c(O)c2)oc2cc(O)cc(O)c2c1=O	hIAP inh 60 (no result: bIAP inhibitor, bIAP act) | hIAP act conf inactive
O=C(NC(=S)NNC(=O)c1ccco1)c1ccccc1	hIAP activ 2 (no result: bIAP inhibitor, bIAP act) | hIAP act conf inactive
Cc1[nH]nc(-c2ccc(O)cc2O)c1Oc1ccccc1	hIAP activ 2.07 | hIAP act conf inactive
COc1cc(OC)cc(-c2c(C#Cc3ccsc3)c3cc(-c4ccc5c(c4)OCCO5)ccc3n2C)c1	none (no result: bIAP inhibitor, bIAP act)
CCN1/C(=C/c2ccc3cc(C)ccc3[n+]2CC)Sc2ccccc21	hIAP inh 37 | hIAP act conf inactive
CCc1cccc(NC(=O)CCNS(=O)(=O)c2ccc3[nH]c(=O)oc3c2)c1	none (no result: bIAP inhibitor, bIAP act)
O=C(Nc1nccs1)c1nc[nH]c1C(=O)N1CCc2ccccc2C1	hIAP activ 2.1 (no result: bIAP inhibitor, bIAP act) | hIAP act conf inactive
O=C(N/N=C/c1ccncc1)c1nc2ccccc2c(=O)[nH]1	hIAP activ 2.7 (no result: bIAP inhibitor, bIAP act) | hIAP act conf inactive
COc1ccc(OC)c(NC(=S)NCc2ccccc2OC)c1	none
C=CCNC(=O)N1CCC(c2nc3ccccc3s2)CC1	none (no result: bIAP inhibitor, bIAP act)
Cc1c(C(=O)NNC(=S)Nc2ccc(S(N)(=O)=O)cc2)oc2ccccc12	hIAP activ 2.1 (no result: bIAP inhibitor, bIAP act) | hIAP act conf inactive
Cc1cc(OCC(=O)N2CCN(c3ccccc3)CC2)c2c(C)cc(=O)oc2c1	hIAP inh 39 (no result: bIAP inhibitor, bIAP act) | hIAP act conf inactive
O=C(NCCCN1CCCC1=O)C1CCN(S(=O)(=O)c2ccccc2)CC1	none (no result: bIAP inhibitor, bIAP act)
COc1cccc(C2(c3cccc(OC)c3)CC2C(=O)Nc2cccc3ccccc23)c1 (configuration not stated)	none
CCCCC(=O)OCC(=O)Nc1ccc(C)c(F)c1	none
CC(C)COc1ccc(CSCCNC(=S)Nc2ccccc2)cc1	mIAP activ 2.44
Cc1ccc(C(=O)CSc2nc(C)cc(=O)[nH]2)cc1	none
O=C(NCCO)c1nc(C(=O)c2ccc(Cl)cc2)c2ccccc2n1	none (no result: bIAP inhibitor, bIAP act)
Oc1ccc(N=Nc2c(O)ccc3ccccc23)cc1	hIAP inh 45 | hIAP act conf -92
CCn1c(C)nc2cc(C(=O)NNC(=S)Nc3ccc(C)cc3)ccc21	hIAP activ 2 (no result: bIAP inhibitor, bIAP act) | hIAP act conf inactive
CCc1ccccc1Nc1nc(N)nc(COC(=O)C2CCN(C(=O)c3ccc(F)cc3)CC2)n1	none (no result: bIAP inhibitor, bIAP act)
CC(C)Cc1nnc(NC(=O)CCC(=O)NC2CCCCCC2)s1	none (no result: bIAP inhibitor, bIAP act)
O=C(NC(=S)NNC(=O)c1ccccc1O)c1cccs1	hIAP activ 2 (no result: bIAP inhibitor, bIAP act) | hIAP act conf inactive
Cc1ccc2c(COC(=O)C3CSC4(C)CCC(=O)N34)cc(=O)oc2c1C (configuration not stated)	none (no result: bIAP inhibitor, bIAP act)
O=C(CSc1nc2c(c(=O)n1-c1ccc(F)cc1)SCC2)N1CCCC1	hIAP activ 2.1 | hIAP act conf inactive
Cc1cc2nc(C3CCN(Cc4nnnn4Cc4cccs4)CC3)[nH]c2cc1C	hIAP inh 37 (no result: bIAP inhibitor) | hIAP act conf inactive
COc1cc(/C=C2\SC(=S)N(NC(=O)c3ccncc3)C2=O)ccc1O	hIAP inh 35 (no result: bIAP inhibitor, bIAP act) | hIAP act conf inactive
O=C(NNC(=O)C1CCCCC1)c1ccco1	none
Cc1cc(=O)[nH]c(SCC(=O)c2ccc(O)c(O)c2)n1	hIAP inh 43 (no result: bIAP inhibitor, bIAP act) | hIAP act conf inactive
Cc1ccc(C(=O)NC(=S)NNC(=O)c2ccccc2O)cc1	hIAP activ 2.4 (no result: bIAP inhibitor, bIAP act) | hIAP act conf inactive
CCOC(=O)c1c(C)[nH]c(C(=O)COC(=O)CNC(=O)c2ccc(Cl)cc2Cl)c1C	none
S=C(NCc1ccncc1)Nc1cccc(Cl)c1	none
O=C(NNC(=O)c1nc2ccccc2[nH]1)OCc1ccccc1	hIAP activ 2.6 (no result: bIAP inhibitor, bIAP act) | hIAP act conf inactive
CCOc1ccccc1Nc1nnc(SCC(=O)NC2CCS(=O)(=O)C2)s1 (configuration not stated)	none (no result: bIAP inhibitor, bIAP act)
COc1cccc(NC(=O)Nc2cc(NC(=O)Nc3cccc(OC)c3)c(C)nc2C)c1	mIAP activ 2.03
Cn1cccc1-c1cc(C(=O)N/N=C/c2cc(Br)ccc2O)[nH]n1	hIAP activ 2.5 (no result: bIAP inhibitor, bIAP act) | hIAP act conf inactive
